The source of these data is ChEMBL document CHEMBL1141075, “4-Oxo-4,7-dihydrothieno[2,3-b]pyridines as non-nucleoside inhibitors of human cytomegalovirus and related herpesvirus polymerases” (J Med Chem, 2005).

pIC50: −log10 of the molar value.

For assay [1], the system named is HFF. Put plainly: Antiviral activity against human cytomegalovirus Ad169 (V823A) plaque forming unit grown on Human foreskin fibroblast cells upon incubation for 1 hour at 37 degrees C with compound dissolved in DMSO. It is filed as functional, cell-based, Human betaherpesvirus 5. Summed up: (§1)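 Plaque reduction: about 50 PFU added per well of a 24-well dish of the appropriate cells, 1 h at 37 °C, then the inoculum was replaced by drug-containing DMEM with 10% FBS and 0.8% carboxymethyl cellulose. DMSO stocks were 200-fold. Plates were held at 37 °C until plaques formed. Plaques were counted microscopically or after crystal violet stain. Percent inhibition was taken against the uninhibited control, with IC50 by linear regression.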

Assay [2] concerns Vero. Nature of the assay: Antiviral activity against herpes simplex virus type 1 KOS (WT) plaque forming unit grown on African green monkey kidney Vero cells upon incubation for 1 hour at 37 degrees C with compound dissolved in DMSO. The conditions noted are these: Chlorocebus sabaeus.
Assay [3] relates to Vero. Nature of the assay: Antiviral activity against herpes simplex virus type 1 KOS (V823A) plaque forming unit grown on Human foreskin fibroblast cells upon incubation for 1 hour at 37 degrees C with compound dissolved in DMSO. The format is functional, cell-based. The conditions noted are these: Chlorocebus sabaeus. Summed up: as §1
Assay [4] deals with Vero. Put plainly: Antiviral activity against herpes simplex virus type 1 Patton(BWr) plaque forming unit grown on Human foreskin fibroblast cells upon incubation for 1 hour at 37 degrees C with compound dissolved in DMSO. The format is functional, cell-based. The note with it: Chlorocebus sabaeus. Summed up:
as §1

The subject of assay [5] is Vero. Nature of the assay: Antiviral activity against herpes simplex virus type 1 KOS (PAAr5) plaque forming unit grown on African green monkey kidney Vero cells upon incubation for 1 hour at 37 degrees C with compound dissolved in DMSO. The conditions noted are these: Chlorocebus sabaeus.
For assay [6], the system named is Vero. Nature of the assay: Antiviral activity against herpes simplex virus type 2 (WT) plaque forming unit grown on Human foreskin fibroblast cells upon incubation for 1 hour at 37 degrees C with compound dissolved in DMSO. The format is functional, cell-based. The note with it: Chlorocebus sabaeus. In a few lines:
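Plaque reduction: about 50 PFU per well onto the appropriate cell monolayer, adsorbed 1 h at 37 °C. Inoculum was then replaced with DMEM containing 10% FBS, 0.8% carboxymethyl cellulose and diluted compound from 200-fold DMSO stocks. Plates were held at 37 °C until plaques formed, which were counted microscopically or after crystal violet staining. IC50 came from linear regression of % inhibition versus untreated control, as the mean of two determinations.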

Assay [7] concerns Vero. Nature of the assay: Antiviral activity against herpes simplex virus type 1 KOS (AraAr13) plaque forming unit grown on Human foreskin fibroblast cells upon incubation for 1 hour at 37 degrees C with compound dissolved in DMSO. It is filed as functional, cell-based. The conditions noted are these: Chlorocebus sabaeus. In a few lines:
as §1

In assay [8] the test system is Vero. Nature of the assay: Antiviral activity against herpes simplex virus type 1 Patton (WT) plaque forming unit grown on Human foreskin fibroblast cells upon incubation for 1 hour at 37 degrees C with compound dissolved in DMSO. The conditions noted are these: Chlorocebus sabaeus. The format is functional, cell-based. In a few lines: as §1

The term pIC50 denotes −log10 of the IC50, conventionally taken in molar units. For the molecule `Cn1cc(C(=O)NCc2ccc(Cl)cc2)c(=O)c2cc(CN3CCOCC3)sc21`, the pIC50 in assay [1] was 5.21; in assay [2], 5.25; in assay [3], under 4.30; in assay [4] it was 5.60; in assay [5] it was 6.10; in assay [6], 6.10. For the same molecule, the pIC50 in assay [7] is 5.68; in assay [8] it was 5.27.
